MrgX1 PAM: positive allosteric modulators of MrgX1, primary screen, HEK293 cells, Fluo-4 calcium flux; Mas-related G-protein coupled receptor member X1 (Homo sapiens), Q96LB2; AID 588675, 2011; 0.63% of 310,000 active; FDSS; hits give high values; B-score at 10 µM;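 active = plate-corrected calcium response at least 3 library SD above typical, normal starting fluorescence, not activating the receptor alone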;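 also: compound read alongside a low EC10 to EC30 dose of BAM8-22 agonist; peak minus trough fluorescence over baseline measured at the second addition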
Target sequence (Q96LB2 whole entry, looked up): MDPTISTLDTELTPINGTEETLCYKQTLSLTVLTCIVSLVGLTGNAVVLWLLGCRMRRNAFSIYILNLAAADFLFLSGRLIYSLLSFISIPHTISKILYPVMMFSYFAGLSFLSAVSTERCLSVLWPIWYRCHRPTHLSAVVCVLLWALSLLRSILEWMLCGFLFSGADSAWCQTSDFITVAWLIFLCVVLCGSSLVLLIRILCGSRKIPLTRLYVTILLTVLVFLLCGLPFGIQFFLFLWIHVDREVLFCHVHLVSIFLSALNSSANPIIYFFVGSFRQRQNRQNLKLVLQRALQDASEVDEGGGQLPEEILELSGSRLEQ
RGS4 block: RGS4 inhibitors, primary screen, cell-based, HEK293 M3R inducible RGS4, calcium flux; 0.45% of 310,000 active; Fluo-4 calcium flux; hits give high values; triggered by carbachol at its EC20; B-score at 10 µM; Regulator of G-protein signaling 4 (Homo sapiens), P49798;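 active = B-score, a plate-corrected calcium signal, over three deviations above library mean, with baseline fluorescence within five deviations of library mean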;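 also: RGS4 expression induced by doxycycline in cells with stable M3 receptor; B-score is computed from the integrated fluorescence ratio over baseline after carbachol; higher B-score means a larger calcium signal and so more RGS4 inhibition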
Target sequence (P49798 whole entry, looked up): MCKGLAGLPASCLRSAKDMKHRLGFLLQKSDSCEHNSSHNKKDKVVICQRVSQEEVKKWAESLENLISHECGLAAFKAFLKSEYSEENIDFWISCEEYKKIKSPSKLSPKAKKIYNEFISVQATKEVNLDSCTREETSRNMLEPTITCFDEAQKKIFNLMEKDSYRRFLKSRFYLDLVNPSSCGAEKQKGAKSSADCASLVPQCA
MrgX1 antag: antagonists of human MrgX1 receptor, primary screen, HEK293 cells, Fluo-4 calcium flux | Mas-related G-protein coupled receptor member X1 (Homo sapiens), Q96LB2 | BAM8-22 antagonism; hits give low values | B-score at 10 µM | 1.3% of 310,000 active | AID 588676, 2011;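 active = calcium-response B-score plate-corrected more than 3 library SD below zero, starting fluorescence within 5 deviations, no agonist response on first addition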;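 also: peak minus trough fluorescence over baseline after final BAM8-22 challenge near maximal dose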
RGS4 act: RGS4 potentiators or activators, primary screen, cell-based, HEK293 M3R inducible RGS4, calcium flux; B-score at 10 µM; AID 463111, 2010; 0.92% of 310,000 active; carbachol calcium flux Fluo4; hits give low values;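 active = B-score of the integrated calcium signal more than 4 SD below the library mean, with starting fluorescence not abnormally high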;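 also: negative B-score means reduced calcium response which marks RGS4 activation or potentiation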
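test system = M3R-expressing HEK293 line, RGS4 induced by doxycycline | probe or stimulus = carbachol at ECmax as muscarinic agonist stimulus | timing = dye loading 30 min 37 °C, buffer rest 30 min RT | signal = calcium dye Fluo4 fluorescence | evaluation = B score from integrated fluorescence ratio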
MrgX1 ag: agonists of human MrgX1 receptor, primary screen, HEK293 cells, Fluo-4 calcium flux; 0.44% of 310,000 active; AID 588627, 2011; B-score at 10 µM; Fluo-4 calcium fluorescence, agonist mode; hits give high values;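 active = calcium response B-score plate-corrected fluorescence ratio at least 3 library SD, with starting fluorescence B-score inside 5 SD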
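Test system: HEK293 cells stably expressing human MrgX1 receptor; Input: fifteen thousand cells per well; Dosing: compound delivered in addition one of three; Schedule: overnight seeding, then 1 h dark dye loading; Technique: Fluo-4 NW calcium fluorescence; Measure: B-scored fluorescence response ratio; Controls: positive and negative controls per plate.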
RGS4 block valid: enhanced carbachol calcium response, M3R/RGS4 cells, RGS4 inhibitor project, cell-based, validation screen, HEK293 M3R/RGS4, calcium flux; carbachol calcium Fluo-4 fluorescence; carbachol added at its EC20; 0 = buffer wells, 100 = carbachol control; 65% of 1,700 active; AID 492999, 2010; calcium response, % at 10 µM; shares compounds with RGS4 block;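 active = duplicate-averaged calcium response above the buffer-only control mean plus 5 SD of those controls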;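 also: integrated fluorescence ratio F max minus min over baseline F0; higher response in RGS4-induced cells means RGS4 inhibition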
RGS4 uninduced: carbachol calcium response in non-induced M3R cells, confirmation, counter-screen for RGS4 inhibitor project, cell-based, HEK293 M3R | shares compounds with RGS4 block | carbachol calcium Fluo-4; submaximal (EC20) carbachol stimulus; buffer wells 0%, carbachol control wells 100% | activity (percent), % at 10 µM | 20% of 1,900 active | AID 493000, 2010; call rule not given here;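 also: RGS4 induction absent so cells express M3R without RGS4; higher means more calcium signal and flags a non-specific hit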
RGS4 inh ctr2: second counter-screen for RGS4 inhibitors: non-induced cells without carbachol. shares compounds with RGS4 block. HEK293 M3R/RGS4 non-induced, Fluo-4 calcium, no carbachol; normalised: buffer wells 0%, carbachol wells 100%. calcium response (agonist-mode artifact), % at 10 µM. 22% of 1,900 active;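 active = duplicate-averaged calcium rise in uninduced cells above buffer wells' mean plus 5 SD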
Numbers stand for hits; i = inactive; nt = not tested or not shown. Only some compounds are listed: those with a hit (about 3.5% of all), similar ones and a draw of the others.

SMILES	MrgX1 PAM	RGS4 block	MrgX1 antag	RGS4 act	MrgX1 ag	RGS4 block valid	RGS4 uninduced	RGS4 inh ctr2
CCOC(=O)CSC1=NC(=O)/C(=C/c2ccc(OC)cc2)S1	i	4.8	i	i	i	34%	i	85%
CN(C)Cc1c(-c2ccc(Cl)cc2)nc2ccc(Cl)cn12	i	i	i	i	i	nt	nt	nt
O=C(Nc1ccccc1Br)C1CC(=O)N(c2ccc3c4c(cccc24)CC3)C1 (stereo not given)	i	i	i	i	i	nt	nt	nt
O=C1/C(=C\c2ccc(O)cc2)SC(=S)N1Cc1ccccc1	i	8.13	i	i	i	13.5%	i	28.5%
C=CCNC(=O)COC(=O)c1nc2nccc(C)n2n1	i	i	i	i	i	nt	i	i
CCOP(=O)(c1ccccc1)C(O)c1ccc(Br)cc1 (stereo not given)	i	i	i	i	i	nt	nt	nt
CC1(C)CC(=O)C(C=Nc2ccccc2C(=O)O)=C(O)C1	i	i	i	i	i	nt	nt	nt
Cn1c(=O)c2nc(NCc3ccccc3)cnc2n(C)c1=O	i	i	i	i	i	nt	nt	nt
COc1ccc(/C=C2/C(=O)N(c3ccccc3)N=C2C)cc1Br	8.9	24	i	i	i	i	i	i
O=C1/C(=C/c2cccs2)SC(=S)N1NS(=O)(=O)c1ccccc1	i	i	i	i	i	nt	nt	nt
Cc1c(NC(=O)CS(=O)(=O)c2ccccc2)c(=O)n(-c2ccccc2)n1C	i	i	i	i	i	nt	nt	nt
COC(=O)C1=C(N)N(c2ccccc2F)C2=C(C(=O)CC(C)(C)C2)C1c1ccc(OC)c(OC)c1 (stereo not given)	i	i	i	i	i	nt	nt	nt
Cc1ccc(C(C[N+](=O)[O-])c2c(N)n(C)c(=O)n(C)c2=O)cc1 (stereo not given)	i	i	i	i	i	nt	nt	nt
CCOC(=O)[C@@H]1[C@H]2COc3ccccc3[C@@H]2N2C(=O)N(c3ccc(OC)cc3)C(=O)[C@@]12C	i	i	i	i	i	i	i	i
O=C(c1ccc(COCC(F)(F)F)o1)N1CCCCCC1	i	i	i	i	i	nt	37.5%	i
CC(C)CC(C(=O)NC1CCCCC1)N(Cc1ccccc1)C(=O)c1snc(C(N)=O)c1N (stereo not given)	i	i	i	i	i	nt	nt	nt
CC(=O)/C=C/n1c(=S)oc2ccccc21	i	10.1	i	i	i	21.0%	i	7.0%
CCN(Cc1ccccc1)C(=O)Cn1c(=O)n(CC(=O)N2CCCCC2)c(=O)c2sccc21	i	i	i	i	i	nt	44%	i
S=c1[nH]nc(-c2cccs2)n1/N=C/c1c(Cl)cccc1Cl	i	11	i	i	i	17%	i	i
Nc1ccccc1Sc1ccc(C(=O)c2ccccc2C(=O)O)cc1[N+](=O)[O-]	i	i	i	i	i	nt	nt	nt
CCOC(=O)[C@@H]1[C@H]2COc3cc(OC)ccc3[C@H]2N2C(=O)N(c3cccc(Cl)c3)C(=O)[C@]12C	i	i	i	i	i	i	i	i
Cc1ccc(N(CC(=O)N=Nc2c(O)[nH]c3ccccc23)S(C)(=O)=O)c(C)c1	i	i	i	i	i	i	i	i
COc1cc(C(C[N+](=O)[O-])c2c(N)n(C)c(=O)n(C)c2=O)ccc1O (stereo not given)	i	5.25	i	i	i	19.5%	i	8.0%
Cc1cc2cc(C(c3nnnn3C(C)(C)C)N(Cc3ccco3)CC3CCCO3)c(=O)[nH]c2cc1C (stereo not given)	i	5.4	i	i	i	18%	i	i
COc1ccc2c(c1)c(C(=O)CN1CCC(C(N)=O)CC1)c(C)n2C	i	i	i	i	i	i	i	i
SMILES	MrgX1 PAM	RGS4 block	MrgX1 antag	RGS4 act	MrgX1 ag	RGS4 block valid	RGS4 uninduced	RGS4 inh ctr2
Cc1ccc(C(=O)/C=C/c2ccc3ncccc3c2)cc1	i	7.81	i	i	i	22.0%	36.5%	i
Cc1ccc2c(c1)c1c(n2C)-c2[nH]ncc2CC1	i	5.5	i	i	i	18%	i	i
COc1ccccc1NC(=O)CN(Cc1ccco1)C(=O)c1ccc(Cl)nc1	i	i	i	i	i	nt	nt	nt
Cc1cc(N/N=C(/CCC(=O)O)C(=O)O)nc2ccccc12	i	i	i	i	i	nt	nt	nt
CN=c1scc(C)n1/N=C/c1ccc(O)c(O)c1O	i	i	i	i	i	nt	nt	nt
CCOC(=O)[C@@H]1[C@H]2COc3ccccc3[C@H]2N2C(=O)N(c3ccc(Cl)cc3)C(=O)[C@@]12C	i	6	i	i	i	16%	i	i
Cc1ccc(Nc2nc(N)nc(CCl)n2)cc1	i	4.73	i	i	i	7.0%	i	i
Cc1cc(Cl)ccc1OCC(=O)NNC(=O)c1ccco1	i	i	i	i	i	nt	i	i
CC1(C)Cc2c(cnn2-c2ccc(F)cc2)C(NC(=O)C2=NNC(=O)CC2)C1 (stereo not given)	i	i	i	i	i	nt	nt	nt
CC(C)(C)OC1NS(=O)(=O)OCC1NCOC(Cl)(Cl)Cl (stereo not given)	i	19	i	i	i	26%	40%	22%
O=C(OCn1ncc(Cl)c(Cl)c1=O)c1ccccc1Cl	i	7.4	i	i	i	15%	40%	i
CC(C)(C)c1cc(NCCCn2ccnc2)n2ncc(-c3ccccc3)c2n1	i	9	i	i	i	10%	i	i
COc1ccc(-c2csc(NC(=O)c3ccco3)n2)cc1	i	i	i	i	i	i	i	i
Cc1noc(NS(=O)(=O)c2ccc(N/C=C\C(=O)c3ccccc3)cc2)c1C	i	i	i	i	i	nt	i	i
CC(=O)c1ccc(OC(=O)COc2ccccc2Cl)cc1	i	i	i	i	i	nt	nt	nt
CSc1ccc(S(=O)(=O)Nc2ccc(S(=O)(=O)Nc3ccc(C)cc3)cc2)cc1	i	5	i	i	i	28%	i	i
COc1ccc(Br)cc1C(C[N+](=O)[O-])c1c(N)n(C)c(=O)n(C)c1=O (stereo not given)	i	i	i	i	i	nt	nt	nt
C[C@]12C(=O)N(c3ccc(Cl)cc3)C(=O)N1[C@@H]1c3ccccc3OC[C@@H]1[C@H]2c1ccccc1	i	i	i	i	i	i	i	i
COc1cc(/C=N/NC(=O)c2ccc(F)cc2)ccc1OC(=O)c1ccco1	i	i	i	i	i	nt	nt	nt
